Activity calls are given as the source filed them. No cut-off for these calls is given here.
Experiments:
[1] = target: Sodium channel protein type 9 subunit alpha (Homo sapiens, UniProt Q15858); test: Inhibition of human Nav1.7 expressed in HEK293 cells at holding potential of -125 mV […] by patchxpress-based electrophysiology assay; type: cell-based
[2] = target: Sodium channel protein type 5 subunit alpha (Homo sapiens, UniProt Q14524); test: Inhibition of human Nav1.5 expressed in HEK293 cells at holding potential of […] after 10 mins by patchxpress-based electrophysiology assay; type: cell-based
[3] = target: Sodium channel protein type 10 subunit alpha (Homo sapiens, UniProt Q9Y5Y9); test: Inhibition of human Nav1.8 expressed in HEK293 cells after 10 mins by patchxpress-based electrophysiology; type: cell-based
[4] = target: Sodium channel protein type 9 subunit alpha (Mus musculus, UniProt Q62205); test: Inhibition of Nav1.7 in C57/BL6 mouse DRG neurons assessed as reduction in TTX sensitive sodium channel-mediated currents by whole cell manual patch clamp assay
Mus musculus [5] = test: In vivo inhibition of Nav1.7 in C57/BL6 mouse model of histamine-induced pruritis assessed as reduction in scratching bouts at 1 mg/kg, sc dosed 2 hrs before histamine challenge and measured for 15 mins relative to control; type: functional
Method in brief: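 Male C57Bl/6 mice aged 8–10 weeks; nape shaved under 3% isoflurane the day before, with 15 min chamber acclimation. Peptide given sc 2 h before intradermal histamine dichloride (8.15 mM, 100 μL); vehicle was PBS with 1% MSA. Scratch bouts video-recorded for 15 min, blinded scoring; n = 8–10 per group; one-way ANOVA with Dunnett's test versus vehicle.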

[6] = Ratio of plasma concentration in C57/BL6 mouse model of histamine-induced pruritis at 1 mg/kg, sc to IC50 for Nav1.7 in C57/BL6 mouse DRG neurons by whole cell manual patch clamp assay; type: ADME, organism-based; details: in vivo
Mus musculus [7] = test: Toxicity in C57/BL6 mouse assessed as effect on locomotor activity at 1 mg/kg, sc by open field assay; type: organism-based; details: in vivo
[8] = target: Sodium channel protein type 4 subunit alpha (Homo sapiens, UniProt P35499); test: Inhibition of human Nav1.4 expressed in HEK293 cells at holding potential of -125 mV […] by patchxpress-based electrophysiology assay; type: cell-based
Sodium channel protein type 4 subunit alpha, sequence (P35499 whole entry): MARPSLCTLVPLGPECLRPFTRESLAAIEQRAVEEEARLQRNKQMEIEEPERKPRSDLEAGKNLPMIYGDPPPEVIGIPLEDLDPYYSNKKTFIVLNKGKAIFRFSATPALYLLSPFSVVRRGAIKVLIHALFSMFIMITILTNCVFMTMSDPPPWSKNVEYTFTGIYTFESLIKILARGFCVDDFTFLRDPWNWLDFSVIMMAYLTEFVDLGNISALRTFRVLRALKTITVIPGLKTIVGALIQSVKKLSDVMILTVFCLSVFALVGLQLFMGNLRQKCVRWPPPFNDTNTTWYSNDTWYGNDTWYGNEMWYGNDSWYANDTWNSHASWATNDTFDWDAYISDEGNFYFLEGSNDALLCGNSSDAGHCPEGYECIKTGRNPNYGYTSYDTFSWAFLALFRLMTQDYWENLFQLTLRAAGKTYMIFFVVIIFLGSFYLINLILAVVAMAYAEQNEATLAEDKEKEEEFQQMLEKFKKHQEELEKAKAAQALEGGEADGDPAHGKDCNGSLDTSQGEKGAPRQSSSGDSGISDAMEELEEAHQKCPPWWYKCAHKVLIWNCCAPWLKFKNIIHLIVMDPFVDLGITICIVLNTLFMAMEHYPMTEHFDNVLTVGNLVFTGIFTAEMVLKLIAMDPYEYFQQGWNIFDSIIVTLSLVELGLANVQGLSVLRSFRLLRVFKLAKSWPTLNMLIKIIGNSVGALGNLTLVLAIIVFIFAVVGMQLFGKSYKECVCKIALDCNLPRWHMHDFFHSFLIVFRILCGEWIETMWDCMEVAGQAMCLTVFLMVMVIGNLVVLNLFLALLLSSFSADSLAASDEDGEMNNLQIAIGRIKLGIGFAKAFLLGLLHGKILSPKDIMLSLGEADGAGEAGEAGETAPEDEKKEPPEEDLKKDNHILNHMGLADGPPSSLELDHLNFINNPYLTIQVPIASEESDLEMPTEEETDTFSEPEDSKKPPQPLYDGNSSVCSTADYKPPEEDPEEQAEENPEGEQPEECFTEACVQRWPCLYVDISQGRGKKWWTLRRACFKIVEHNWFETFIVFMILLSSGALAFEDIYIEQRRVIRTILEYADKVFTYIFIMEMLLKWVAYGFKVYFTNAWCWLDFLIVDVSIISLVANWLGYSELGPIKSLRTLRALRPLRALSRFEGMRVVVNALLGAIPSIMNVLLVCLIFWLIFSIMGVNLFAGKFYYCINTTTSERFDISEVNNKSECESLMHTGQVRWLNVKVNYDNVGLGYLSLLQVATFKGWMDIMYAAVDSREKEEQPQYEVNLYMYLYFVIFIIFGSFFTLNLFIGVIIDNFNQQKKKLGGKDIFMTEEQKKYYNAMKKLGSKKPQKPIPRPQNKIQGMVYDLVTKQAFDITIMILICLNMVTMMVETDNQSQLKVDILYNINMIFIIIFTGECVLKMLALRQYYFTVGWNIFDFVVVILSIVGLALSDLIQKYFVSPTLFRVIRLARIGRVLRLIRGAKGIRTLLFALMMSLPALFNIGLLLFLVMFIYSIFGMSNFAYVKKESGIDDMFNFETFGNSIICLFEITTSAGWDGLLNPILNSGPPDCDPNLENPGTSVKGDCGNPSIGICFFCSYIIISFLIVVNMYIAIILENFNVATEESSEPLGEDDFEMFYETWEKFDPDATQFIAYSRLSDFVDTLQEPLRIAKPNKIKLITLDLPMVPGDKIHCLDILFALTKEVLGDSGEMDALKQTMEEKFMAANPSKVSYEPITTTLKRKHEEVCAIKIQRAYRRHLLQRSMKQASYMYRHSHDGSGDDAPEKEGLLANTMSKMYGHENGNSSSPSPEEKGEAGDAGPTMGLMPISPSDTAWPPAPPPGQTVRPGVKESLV

Sodium channel protein type 9 subunit alpha (Homo sapiens, UniProt Q15858), sequence (Q15858 whole entry): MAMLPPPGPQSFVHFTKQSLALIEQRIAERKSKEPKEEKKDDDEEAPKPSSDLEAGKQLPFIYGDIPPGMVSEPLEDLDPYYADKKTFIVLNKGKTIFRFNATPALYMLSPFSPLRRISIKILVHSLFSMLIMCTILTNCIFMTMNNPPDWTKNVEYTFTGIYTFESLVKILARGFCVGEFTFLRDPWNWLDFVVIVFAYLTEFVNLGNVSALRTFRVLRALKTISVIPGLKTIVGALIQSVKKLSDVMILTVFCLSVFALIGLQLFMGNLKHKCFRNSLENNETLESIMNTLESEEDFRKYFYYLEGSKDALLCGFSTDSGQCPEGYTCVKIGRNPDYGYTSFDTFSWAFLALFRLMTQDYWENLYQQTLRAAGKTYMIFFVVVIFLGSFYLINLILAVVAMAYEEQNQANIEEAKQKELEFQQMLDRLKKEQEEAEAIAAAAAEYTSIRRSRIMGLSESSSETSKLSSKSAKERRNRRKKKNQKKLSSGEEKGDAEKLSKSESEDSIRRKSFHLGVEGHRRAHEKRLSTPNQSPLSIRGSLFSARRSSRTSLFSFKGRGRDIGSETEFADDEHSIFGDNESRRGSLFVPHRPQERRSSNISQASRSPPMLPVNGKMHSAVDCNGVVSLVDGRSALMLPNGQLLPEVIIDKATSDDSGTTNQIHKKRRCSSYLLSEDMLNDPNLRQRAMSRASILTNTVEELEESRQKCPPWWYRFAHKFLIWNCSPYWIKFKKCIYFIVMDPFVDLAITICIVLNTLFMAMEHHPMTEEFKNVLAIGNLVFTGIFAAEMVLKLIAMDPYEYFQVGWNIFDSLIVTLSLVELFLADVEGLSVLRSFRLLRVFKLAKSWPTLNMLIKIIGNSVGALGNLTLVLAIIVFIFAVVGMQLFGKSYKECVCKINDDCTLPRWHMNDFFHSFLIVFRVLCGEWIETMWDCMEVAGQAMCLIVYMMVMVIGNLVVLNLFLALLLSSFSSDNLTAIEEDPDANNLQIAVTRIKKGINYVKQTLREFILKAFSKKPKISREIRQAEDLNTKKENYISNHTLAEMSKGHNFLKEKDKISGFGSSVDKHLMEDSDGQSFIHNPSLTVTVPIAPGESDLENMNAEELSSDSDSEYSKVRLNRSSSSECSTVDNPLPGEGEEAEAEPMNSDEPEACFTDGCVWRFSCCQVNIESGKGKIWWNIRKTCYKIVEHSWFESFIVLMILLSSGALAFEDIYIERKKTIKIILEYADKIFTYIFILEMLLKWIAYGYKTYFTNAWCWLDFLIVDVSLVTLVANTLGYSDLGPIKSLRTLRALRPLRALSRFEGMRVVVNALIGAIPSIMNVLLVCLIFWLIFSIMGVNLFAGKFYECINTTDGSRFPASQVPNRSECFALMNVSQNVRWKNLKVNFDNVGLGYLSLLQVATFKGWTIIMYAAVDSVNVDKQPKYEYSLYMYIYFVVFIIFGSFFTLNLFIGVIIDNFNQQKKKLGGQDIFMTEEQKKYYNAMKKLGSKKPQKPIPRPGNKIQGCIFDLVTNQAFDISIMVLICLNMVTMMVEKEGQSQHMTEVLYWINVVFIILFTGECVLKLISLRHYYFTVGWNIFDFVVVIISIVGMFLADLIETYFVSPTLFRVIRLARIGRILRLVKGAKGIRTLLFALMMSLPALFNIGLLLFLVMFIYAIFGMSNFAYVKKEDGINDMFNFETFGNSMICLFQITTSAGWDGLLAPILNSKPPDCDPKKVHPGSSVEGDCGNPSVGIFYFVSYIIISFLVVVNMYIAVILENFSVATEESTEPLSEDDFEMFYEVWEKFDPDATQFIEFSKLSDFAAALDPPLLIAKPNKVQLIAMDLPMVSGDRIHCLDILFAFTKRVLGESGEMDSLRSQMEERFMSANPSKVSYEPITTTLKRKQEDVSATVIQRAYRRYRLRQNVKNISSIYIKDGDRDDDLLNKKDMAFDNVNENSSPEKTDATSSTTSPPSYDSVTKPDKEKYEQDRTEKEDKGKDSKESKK

Compound	IC50 [1] [nM]	IC50 [2] [nM]	IC50 [3] [nM]	IC50 [4] [nM]	Activity (Mus musculus [5])	Ratio [6]	Activity (Mus musculus [7])	IC50 [8] [nM]
C#CC[C@H](N)C(=O)N[C@@H](Cc1ccc(O)cc1)C(=O)N[C@H]1CSSC[C@@H]2NC(=O)[C@@H]3CSSC[C@@H](C(=O)N[C@@H](CCCNC(=N)N)C(=O)N[C@@H](CCCCN)C(=O)N[C@@H](CCC(=O)O)C(=O)N[C@H](C(N)=O)[C@@H](C)CC)NC(=O)[C@H](Cc4c[nH]c5ccccc45)NC(=O)[C@H](CC(C)C)NC(=O)[C@H](CCCCN)NC(=O)[C@H](CSSC[C@H](NC(=O)[C@H]([C@@H](C)O)NC(=O)[C@H](Cc4c[nH]c5ccccc45)NC(=O)[C@H](CCCC)NC(=O)[C@H](Cc4c[nH]c5ccccc45)NC(=O)[C@H](CCCCN)NC(=O)[C@H](CCC(N)=O)NC1=O)C(=O)N[C@@H](CC(=O)O)C(=O)N[C@@H](CO)C(=O)N[C@@H](CCCCN)C(=O)N[C@@H](CCCNC(=N)N)C(=O)N[C@@H](C)C(=O)N3)NC(=O)[C@H](CCCNC(=N)N)NC(=O)[C@H](CC(C)C)NC(=O)CNC(=O)[C@H](CCC(=O)O)NC2=O	0.5	3070	> 1000	9	inactive	6.5	Non-Toxic	–
C#CC[C@H](N)C(=O)N[C@@H](Cc1ccc(O)cc1)C(=O)N[C@H]1CSSC[C@@H]2NC(=O)[C@@H]3CSSC[C@@H](C(=O)N[C@@H](CCCNC(=N)N)C(=O)N[C@@H](CCCCN)C(=O)N[C@@H](CCC(=O)O)C(=O)N[C@H](C(N)=O)[C@@H](C)CC)NC(=O)[C@H](Cc4c[nH]c5ccccc45)NC(=O)[C@H](CC(C)C)NC(=O)[C@H](CCCCN)NC(=O)[C@H](CSSC[C@H](NC(=O)[C@H]([C@@H](C)O)NC(=O)[C@H](Cc4c[nH]c5ccccc45)NC(=O)[C@H](CCCC)NC(=O)[C@H](Cc4ccccc4)NC(=O)[C@H](CCCCN)NC(=O)[C@H](CCC(N)=O)NC1=O)C(=O)N[C@@H](CC(=O)O)C(=O)N[C@@H](CO)C(=O)N[C@@H](CCCCN)C(=O)N[C@@H](CCCNC(=N)N)C(=O)N[C@@H](C)C(=O)N3)NC(=O)[C@H](CCCNC(=N)N)NC(=O)[C@H](CC(C)C)NC(=O)CNC(=O)[C@H](CCC(=O)O)NC2=O	1.3	–	–	–	–	–	–	52
C#CC[C@H](NC(=O)[C@@H](N)CCC(=O)O)C(=O)N[C@H]1CSSC[C@@H]2NC(=O)[C@@H]3CSSC[C@@H](C(=O)N[C@@H](CCCNC(=N)N)C(=O)N[C@@H](CCCCN)C(=O)N[C@@H](CCC(=O)O)C(=O)N[C@H](C(N)=O)[C@@H](C)CC)NC(=O)[C@H](Cc4c[nH]c5ccc(Br)cc45)NC(=O)[C@H](CC(C)C)NC(=O)[C@H](CCCCN)NC(=O)[C@H](CSSC[C@H](NC(=O)[C@H]([C@@H](C)O)NC(=O)[C@H](Cc4c[nH]c5ccccc45)NC(=O)[C@H](CCCC)NC(=O)[C@H](Cc4c[nH]c5ccccc45)NC(=O)[C@H](CCCCN)NC(=O)[C@H](CCC(N)=O)NC1=O)C(=O)N[C@@H](CC(=O)O)C(=O)N[C@@H](CO)C(=O)N[C@@H](CCC(=O)O)C(=O)N[C@@H](CCCNC(=N)N)C(=O)N[C@@H](C)C(=O)N3)NC(=O)[C@H](CCCNC(=N)N)NC(=O)[C@H](CC(C)C)NC(=O)CNC(=O)[C@H](CCC(=O)O)NC2=O	0.5	–	–	–	–	–	–	72

Source: ChEMBL document CHEMBL4152382, “Discovery of Tarantula Venom-Derived NaV1.7-Inhibitory JzTx-V Peptide 5-Br-Trp24 Analogue AM-6120 with Systemic Block of Histamine-Induced Pruritis” (J Med Chem, 2018)
